ChEMBL document CHEMBL3272207, “Structure-activity relationship in cinnamamides. 2. Synthesis and pharmacological evaluation of some (E)- and (Z)-N-alkyl-alpha, beta-dimethylcinnamamides substituted on the phenyl group” (J Med Chem, 1977)
Activity calls are given as the source filed them. No cut-off for these calls is given here.

Tests used:
Mus musculus [1] = experiment: Behavioral toxicity in po dosed albino Icem-CET (SPF Caw) mouse assessed as positional passivity by Irwin's test; format: organism-based; settings: in vivo
[2] = Behavioral toxicity in po dosed albino Icem-CET (SPF Caw) mouse measured up to 7 days by Irwin's test; format: organism-based; settings: in vivo
Mus musculus [3] = experiment: Anticonvulsant activity in po dosed albino Icem-CET (SPF Caw) mouse assessed as inhibition of pentylenetetrazole-induced maximal extensor seizures compound administered 30 mins prior challenge; format: functional
Procedure, shortened: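 Pentylenetetrazole antagonism in male Icem-CET (SPF Caw) mice, 17-22 g, fasted 9 h. Compound in 0.5% Methocel was given by gavage (0.2 ml/10 g) at 4-5 doses, 20 mice per dose, 30 min before pentylenetetrazole 130 mg/kg ip. Prevention of maximal extensor seizures was scored. ED50 was calculated by probit analysis, with fiducial limits at p = 0.05.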

Mus musculus [4] = experiment: Behavioral toxicity in po dosed albino Icem-CET (SPF Caw) mouse assessed as tremors by Irwin's test; format: organism-based; settings: in vivo
Mus musculus [5] = experiment: Behavioral toxicity in po dosed albino Icem-CET (SPF Caw) mouse assessed as reduction in locomotor activity by Irwin's test; format: organism-based; settings: in vivo
Mus musculus [6] = experiment: Toxicity in po dosed albino Icem-CET (SPF Caw) mouse assessed as clonic type convulsion by Irwin's test; format: organism-based; settings: in vivo
Procedure, shortened: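 Irwin test in fasted (9 h) male Icem-CET (SPF Caw) mice, 17-22 g. Oral gavage of a 0.5% Methocel suspension at screening doses of 25-800 mg/kg. Clonic-type convulsions were scored as the minimum effective dose.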

Mus musculus [7] = experiment: Anticonvulsant activity in albino Icem-CET (SPF Caw) mouse assessed as inhibition of pentylenetetrazole-induced maximal extensor seizures at 100 mg/kg, po administered 30 mins prior challenge; format: functional, organism-based; design: dose 100 mg/kg
Procedure, shortened: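 Single-dose screen at 100 mg/kg by gavage in 0.5% Methocel in fasted male Icem-CET (SPF Caw) mice, 17-22 g. Dosing was 30 min before pentylenetetrazole 130 mg/kg ip, and prevention of maximal extensor seizures was scored.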

Mus musculus [8] = experiment: Behavioral toxicity in albino Icem-CET (SPF Caw) mouse assessed as positional passivity at 25 to 800 mg/kg, po by Irwin's test; format: organism-based; design: dose 25-800 mg/kg, route oral; settings: in vivo

Compound | ED50 (Mus musculus [1]) | LD50 at 168 h [2] | ED50 (Mus musculus [3]) | ED50 (Mus musculus [4]) | ED50 (Mus musculus [5]) | MED (Mus musculus [6]) | Activity (Mus musculus [7]) | Activity (Mus musculus [8])
C#CCNC(=O)/C(C)=C(\C)c1ccc(C)cc1 | 200 mg/kg | > 800 mg/kg | 86.4 mg/kg | 150 mg/kg | 120 mg/kg | – | – | –
C/C(C(=O)NC1CC1)=C(/C)c1ccccc1 | 250 mg/kg | 500 mg/kg | – | 150 mg/kg | 100 mg/kg | – | – | –
C/C(C(=O)NC1CC1)=C(\C)c1ccccc1 | – | 600 mg/kg | – | 300 mg/kg | 400 mg/kg | 400 mg/kg | inactive | Non-toxic
C=CCNC(=O)/C(C)=C(\C)c1cc(OC)c(OC)c(OC)c1 | 280 mg/kg | 600 mg/kg | – | 190 mg/kg | 110 mg/kg | – | inactive | –
C=CCNC(=O)/C(C)=C(/C)c1ccc(C)cc1 | – | > 800 mg/kg | – | 400 mg/kg | 280 mg/kg | 400 mg/kg | inactive | Non-toxic
C=CCNC(=O)/C(C)=C(/C)c1ccc(Cl)cc1 | 280 mg/kg | 600 mg/kg | – | 400 mg/kg | 180 mg/kg | 400 mg/kg | inactive | –
C#CCNC(=O)/C(C)=C(\C)c1ccccc1 | 400 mg/kg | 300 mg/kg | 45.3 mg/kg | 150 mg/kg | 150 mg/kg | – | – | –
C=CCNC(=O)/C(C)=C(\C)c1ccc(Cl)cc1 | 90 mg/kg | 300 mg/kg | – | 70 mg/kg | 70 mg/kg | – | – | –
C=CCNC(=O)/C(C)=C(\C)c1ccc(OC)cc1 | 300 mg/kg | > 800 mg/kg | – | 300 mg/kg | 200 mg/kg | – | inactive | –
C#CCNC(=O)/C(C)=C(\C)c1cc(OC)c(OC)c(OC)c1 | 300 mg/kg | 500 mg/kg | 53.1 mg/kg | 150 mg/kg | 160 mg/kg | – | – | –
C/C(C(=O)NC1CC1)=C(/C)c1ccc(C)cc1 | 300 mg/kg | > 800 mg/kg | – | 150 mg/kg | 110 mg/kg | – | inactive | –
C=CCNC(=O)/C(C)=C(\C)c1ccc(Br)cc1 | 500 mg/kg | 600 mg/kg | 33.7 mg/kg | 500 mg/kg | 120 mg/kg | – | – | –
C/C(C(=O)NC1CC1)=C(/C)c1ccc(Cl)cc1 | > 800 mg/kg | 300 mg/kg | – | 150 mg/kg | 350 mg/kg | – | – | –
COc1cc(/C(C)=C(\C)C(=O)NC2CC2)cc(OC)c1OC | > 800 mg/kg | > 800 mg/kg | – | > 800 mg/kg | 320 mg/kg | – | inactive | –
C#CCNC(=O)/C(C)=C(\C)c1ccc(OC)cc1 | 400 mg/kg | > 800 mg/kg | 112 mg/kg | 150 mg/kg | 150 mg/kg | – | – | –
C=CCNC(=O)/C(C)=C(\C)c1ccccc1 | 300 mg/kg | 550 mg/kg | – | 250 mg/kg | 130 mg/kg | – | – | –
COc1ccc(/C(C)=C(\C)C(=O)NC2CC2)cc1 | 300 mg/kg | > 800 mg/kg | – | 250 mg/kg | 250 mg/kg | – | inactive | –
C=CCNC(=O)/C(C)=C(\C)c1ccc(C)cc1 | 170 mg/kg | 600 mg/kg | 78 mg/kg | 150 mg/kg | 100 mg/kg | – | – | –
C#CCNC(=O)/C(C)=C(\C)c1ccc(Br)cc1 | 500 mg/kg | 300 mg/kg | 18.4 mg/kg | 150 mg/kg | 180 mg/kg | – | – | –
